{
  "source": "ChEMBL document CHEMBL1134682",
  "about": "“A novel series of 2,6,7-substituted 2,3-dihydro-1,4-benzodioxin and 2,6,7-substituted 1,4-benzodioxin derivatives as lipid peroxidation inhibitors. Structure-activity relationships for high inhibition of human low-density lipoprotein peroxidation” (J Med Chem, 2001)",
  "key": {"[1]": {"species": "Homo sapiens", "assay": "Concentration inhibiting 50% of the copper induced lipid peroxidation determined using the thiobarbituric acid reactive substance and expressed as an MDA equivalent", "type": "functional", "in_short": "(§1)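 Human LDL was isolated by ultracentrifugation (1.019 < d < 1.063) from pooled EDTA (0.04%) plasma of healthy normolipidemic donors. Oxidation was driven by Cu²⁺ for 3 h at 37 °C, with compounds in DMSO added just before. TBARS was read by the Yagi method as MDA equivalents. Ten concentrations from 10⁻⁷ to 10⁻³ M were run in duplicate, with IC50 by linear regression. A ratio versus probucol corrected for LDL batch.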"}, "[2]": {"species": "Rattus norvegicus", "assay": "Inhibitory concentration against KCl induced rat thoracic aorta contraction", "type": "functional", "in_short": "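Isolated rat aorta was contracted with hyperpotassic KCl (60 mM). Inhibition of contraction was measured over eight increasing concentrations (10⁻⁸ to 3 × 10⁻⁵ M), each in duplicate, on two preparations. IC50 came from the concentration–response curve by linear regression.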"}, "[3]": {"species": "Homo sapiens", "assay": "Tested for the activity ratio versus probucol", "type": "functional", "in_short": "as §1"}, "[4]": {"tested_on": "Mus musculus", "assay": "Compound was tested for change in the total cholesterol after (po) administration of 100 mg/kg in mice", "type": "functional", "in_short": "(§2)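 Groups of six mice were made hypercholesterolaemic by a high-cholesterol, cholic-acid diet for 7 days. Compound was dosed po, half on day 6 and half on day 7, then mice were fasted overnight without food or water. Serum total cholesterol and heparin-precipitated LDL-VLDL were compared with hypercholesterolaemic controls.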"}, "[5]": {"tested_on": "Mus musculus", "assay": "Compound was tested for change in the LDL-VLDL fraction after (po) administration of 100 mg/kg in mice", "type": "functional", "in_short": "as §2"}, "[6]": {"tested_on": "Mus musculus", "assay": "Compound was tested for the time before the first gasps after ip administration of 2.5 mg/kg in hypoxia test; inactive", "type": "functional, organism-based", "set-up": "dose 2.5 mg/kg", "in_short": "(§3)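 Male Swiss CD1 mice (25–30 g) were housed 1 week at 20–22 °C, 55% humidity, 12/12 light cycle. Compound was given ip 30 min before placing each mouse in a small box flushed with 96% N₂/4% O₂ at 12 L/min. Read-out was the time until the first gasps. Vincamine was the reference.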"}, "[7]": {"tested_on": "Mus musculus", "assay": "Compound was tested for the time before the first gasps after ip administration of 20 mg/kg in hypoxia test", "type": "functional", "conditions": "route intraperitoneal", "in_short": "as §3"}, "[8]": {"species": "Homo sapiens", "assay": "Concentration inhibiting 50% of the copper induced lipid peroxidation determined using th e thiobarbituric acid reactive substance and expressed as an MDA equivalent; Peroxidant", "type": "functional", "in_short": "as §1"}, "[9]": {"species": "Homo sapiens", "assay": "Concentration inhibiting 50% of the copper induced lipid peroxidation determined using th e thiobarbituric acid reactive substance and expressed as an MDA equivalent", "type": "functional", "in_short": "as §1"}, "[10]": {"species": "Homo sapiens", "assay": "Compound was tested for the activity ratio versus probucol", "type": "functional", "in_short": "as §1"}, "[11]": {"tested_on": "Mus musculus", "assay": "Compound was tested for the time before the first gasps after ip administration of 2.5 mg/kg in hypoxia test", "type": "functional", "conditions": "route intraperitoneal", "in_short": "as §3"}, "[12]": {"tested_on": "Mus musculus", "assay": "Compound was tested for the time before the first gasps after ip administration of 1 mg/kg in hypoxia test", "type": "functional", "conditions": "route intraperitoneal", "in_short": "as §3"}, "[13]": {"tested_on": "Mus musculus", "assay": "Compound was tested for change in the LDL-VLDL fraction after (po) administration of 300 mg/kg in mice", "type": "functional", "in_short": "as §2"}, "[14]": {"tested_on": "Mus musculus", "assay": "Compound was tested for change in the total cholesterol after (po) administration of 300 mg/kg in mice", "type": "functional", "in_short": "as §2"}},
  "note": "The source made the active and inactive calls. No cut-off for these calls is given here.",
  "data": [
    {"compound": "O=C(C1COc2ccc(O)cc2O1)N1CCN(C(c2ccc(F)cc2)c2ccc(F)cc2)CC1", "note": "(configuration not stated)", "values": [
      {"measurement": "IC50", "setting": "[1]", "value": 200, "unit": "nM"},
      {"measurement": "IC50", "setting": "[2]", "value": 2200, "unit": "nM"},
      {"measurement": "Ratio", "setting": "[3]", "value": 10}
    ]},
    {"compound": "Oc1ccc2c(c1)OC=C(C(=S)N1CCN(C(c3ccc(F)cc3)c3ccc(F)cc3)CC1)O2", "values": [
      {"measurement": "IC50", "setting": "[1]", "value": 9000, "unit": "nM"},
      {"measurement": "Ratio", "setting": "[3]", "value": 0.5}
    ]},
    {"compound": "CCCCN(C(=O)C1=COc2ccc(O)cc2O1)c1ccccc1", "values": [
      {"measurement": "IC50", "setting": "[1]", "value": 400, "unit": "nM"},
      {"measurement": "Ratio", "setting": "[3]", "value": 2}
    ]},
    {"compound": "Fc1ccc(C(c2ccc(F)cc2)N2CCN(C/C=C/c3ccccc3)CC2)cc1", "note": "[FLUNARIZINE]", "values": [
      {"measurement": "IC50", "setting": "[2]", "value": 270, "unit": "nM"}
    ]},
    {"compound": "CC(C)(Oc1ccc(CCNC(=O)c2ccc(Cl)cc2)cc1)C(=O)O", "note": "[BEZAFIBRATE]", "values": [
      {"measurement": "Change", "setting": "[4]", "value": -25, "unit": "%"},
      {"measurement": "Change", "setting": "[5]", "value": -20, "unit": "%"}
    ]},
    {"compound": "COc1ccc2c(c1)OC=C(C(=O)N1CCN(C(c3ccc(F)cc3)c3ccc(F)cc3)CC1)O2", "values": [
      {"measurement": "IC50", "setting": "[1]", "value": "> 100000", "unit": "nM"},
      {"measurement": "Ratio", "setting": "[3]", "value": "<0.005"}
    ]},
    {"compound": "O=C(C1COc2cc(O)ccc2O1)N1CCN(C(c2ccc(F)cc2)c2ccc(F)cc2)CC1", "note": "(configuration not stated)", "values": [
      {"measurement": "IC50", "setting": "[1]", "value": 3000, "unit": "nM"},
      {"measurement": "IC50", "setting": "[2]", "value": 3000, "unit": "nM"},
      {"measurement": "Ratio", "setting": "[3]", "value": 1.7}
    ]},
    {"compound": "Oc1ccc2c(c1)OC=C(CN1CCC(=C(c3ccc(F)cc3)c3ccc(F)cc3)CC1)O2", "values": [
      {"measurement": "IC50", "setting": "[1]", "value": "< 100", "unit": "nM"},
      {"measurement": "Ratio", "setting": "[3]", "value": ">45"}
    ]},
    {"compound": "Nc1ccc2c(c1)OC=C(C(=O)N1CCN(C(c3ccc(F)cc3)c3ccc(F)cc3)CC1)O2", "values": [
      {"measurement": "IC50", "setting": "[1]", "value": 35000, "unit": "nM"},
      {"measurement": "Ratio", "setting": "[3]", "value": 0.1}
    ]},
    {"compound": "O=C(C1=COc2ccc(O)cc2O1)N1CCN(C(c2ccc(F)cc2)c2ccc(F)cc2)CC1", "values": [
      {"measurement": "IC50", "setting": "[1]", "value": 700, "unit": "nM"},
      {"measurement": "Ratio", "setting": "[3]", "value": 2.9}
    ]},
    {"compound": "O=C(C1=COc2cc(O)ccc2O1)N1CCC(=C(c2ccc(F)cc2)c2ccc(F)cc2)CC1", "values": [
      {"measurement": "IC50", "setting": "[1]", "value": 500, "unit": "nM"},
      {"measurement": "Ratio", "setting": "[3]", "value": 2}
    ]},
    {"compound": "CC[C@]12CCCN3CCc4c(n(c5ccccc45)[C@@](O)(C(=O)OC)C1)[C@@H]32", "note": "[VINCAMINE]", "values": [
      {"measurement": "IA", "setting": "[6]", "value": "inactive"},
      {"measurement": "Time", "setting": "[7]", "value": 147, "unit": "s"}
    ]},
    {"compound": "COc1ccc(CN2CCN(C(=O)C3COc4ccc(O)cc4O3)CC2)c(OC)c1OC", "note": "(configuration not stated)", "values": [
      {"measurement": "IC50", "setting": "[1]", "value": 1700, "unit": "nM"},
      {"measurement": "Ratio", "setting": "[3]", "value": 3}
    ]},
    {"compound": "O=C(C1=COc2ccccc2O1)N1CCN(C(c2ccc(F)cc2)c2ccc(F)cc2)CC1", "values": [
      {"measurement": "IC50", "setting": "[2]", "value": 1800, "unit": "nM"}
    ]},
    {"compound": "O=C(Oc1ccc2c(c1)OC=C(C(=O)N1CCN(C(c3ccc(F)cc3)c3ccc(F)cc3)CC1)O2)c1cccnc1", "values": [
      {"measurement": "IC50", "setting": "[8]", "value": "Peroxidant"}
    ]},
    {"compound": "COc1ccc(CN2CCN(C(=O)C3=COc4ccc(O)cc4O3)CC2)c(OC)c1OC", "values": [
      {"measurement": "IC50", "setting": "[1]", "value": 3000, "unit": "nM"},
      {"measurement": "Ratio", "setting": "[3]", "value": 1.7}
    ]},
    {"compound": "O=C(Nc1ccccc1)C1=COc2ccc(O)cc2O1", "values": [
      {"measurement": "IC50", "setting": "[9]", "value": 500, "unit": "nM"},
      {"measurement": "Ratio", "setting": "[10]", "value": 4}
    ]},
    {"compound": "CCCCN(C(=O)C1=COc2cc(O)ccc2O1)c1ccccc1", "values": [
      {"measurement": "IC50", "setting": "[1]", "value": 1000, "unit": "nM"},
      {"measurement": "Ratio", "setting": "[3]", "value": 2}
    ]},
    {"compound": "Oc1ccc2c(c1)OC=C(CN1CCN(C(c3ccc(F)cc3)c3ccc(F)cc3)CC1)O2", "values": [
      {"measurement": "IC50", "setting": "[1]", "value": 1000, "unit": "nM"},
      {"measurement": "Time", "setting": "[7]", "value": 60, "unit": "s"},
      {"measurement": "Change", "setting": "[4]", "value": -33, "unit": "%"},
      {"measurement": "Change", "setting": "[5]", "value": -35, "unit": "%"},
      {"measurement": "Time", "setting": "[11]", "value": 65, "unit": "s"},
      {"measurement": "IC50", "setting": "[2]", "value": 570, "unit": "nM"},
      {"measurement": "Time", "setting": "[12]", "value": 78, "unit": "s"},
      {"measurement": "Change", "setting": "[13]", "value": -52, "unit": "%"},
      {"measurement": "Ratio", "setting": "[3]", "value": 5},
      {"measurement": "Change", "setting": "[14]", "value": -48, "unit": "%"}
    ]},
    {"compound": "O=C(C1=COc2cc(O)ccc2O1)N1CCN(C(c2ccc(F)cc2)c2ccc(F)cc2)CC1", "values": [
      {"measurement": "IC50", "setting": "[1]", "value": "< 100", "unit": "nM"},
      {"measurement": "Time", "setting": "[7]", "value": 67, "unit": "s"},
      {"measurement": "Time", "setting": "[11]", "value": 108, "unit": "s"},
      {"measurement": "IC50", "setting": "[2]", "value": 560, "unit": "nM"},
      {"measurement": "Time", "setting": "[12]", "value": 55, "unit": "s"},
      {"measurement": "Ratio", "setting": "[3]", "value": ">45"},
      {"measurement": "Change", "setting": "[14]", "value": -7, "unit": "%"}
    ]},
    {"compound": "CC(C)(C)c1cc2c(cc1O)OC=C(C(=O)N1CCN(C(c3ccc(F)cc3)c3ccc(F)cc3)CC1)O2", "values": [
      {"measurement": "IC50", "setting": "[1]", "value": 1000, "unit": "nM"},
      {"measurement": "IC50", "setting": "[2]", "value": 3100, "unit": "nM"},
      {"measurement": "Ratio", "setting": "[3]", "value": 5}
    ]},
    {"compound": "CCCCN(C(=O)C1=COc2cc(O)c(C(C)(C)C)cc2O1)c1ccccc1", "values": [
      {"measurement": "IC50", "setting": "[1]", "value": 200, "unit": "nM"},
      {"measurement": "Ratio", "setting": "[3]", "value": 5}
    ]}
  ]
}
